Laboratory results from ChEMBL document CHEMBL3352345, “Design, synthesis and biological evaluation of novel thieno[3,2-d]pyrimidine derivatives containing diaryl urea moiety as potent antitumor agents” (Eur J Med Chem, 2014).

Tests used:
[1] = biological target: RAF proto-oncogene serine/threonine-protein kinase (Homo sapiens, UniProt P04049); test: Inhibition of C-Raf (unknown origin) using poly (Glu, Tyr) 4:1 substrate incubated for 30 mins by HTRF assay
Method in brief: (§1)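 Compounds in 1% DMSO, blank DMSO as negative control. Reaction started with purified tyrosine kinase, 30 min at 25 °C, stopped with Streptavidin-XL665 and Tk antibody cryptate; read at […] and 615 nm.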

[2] = biological target: Vascular endothelial growth factor receptor (Homo sapiens, UniProt P17948+P35916+P35968); test: Inhibition of VEGFR (unknown origin) using poly (Glu, Tyr) 4:1 substrate incubated for 30 mins by HTRF assay; format: protein assay
[3] = biological target: T1, Receptor-type tyrosine-protein kinase FLT3 (Homo sapiens, UniProt P36888); test: Inhibition of FLT3 (unknown origin) using poly (Glu, Tyr) 4:1 substrate incubated for 30 mins by HTRF assay; method in brief: as §1
T1 sequence (P36888 whole entry): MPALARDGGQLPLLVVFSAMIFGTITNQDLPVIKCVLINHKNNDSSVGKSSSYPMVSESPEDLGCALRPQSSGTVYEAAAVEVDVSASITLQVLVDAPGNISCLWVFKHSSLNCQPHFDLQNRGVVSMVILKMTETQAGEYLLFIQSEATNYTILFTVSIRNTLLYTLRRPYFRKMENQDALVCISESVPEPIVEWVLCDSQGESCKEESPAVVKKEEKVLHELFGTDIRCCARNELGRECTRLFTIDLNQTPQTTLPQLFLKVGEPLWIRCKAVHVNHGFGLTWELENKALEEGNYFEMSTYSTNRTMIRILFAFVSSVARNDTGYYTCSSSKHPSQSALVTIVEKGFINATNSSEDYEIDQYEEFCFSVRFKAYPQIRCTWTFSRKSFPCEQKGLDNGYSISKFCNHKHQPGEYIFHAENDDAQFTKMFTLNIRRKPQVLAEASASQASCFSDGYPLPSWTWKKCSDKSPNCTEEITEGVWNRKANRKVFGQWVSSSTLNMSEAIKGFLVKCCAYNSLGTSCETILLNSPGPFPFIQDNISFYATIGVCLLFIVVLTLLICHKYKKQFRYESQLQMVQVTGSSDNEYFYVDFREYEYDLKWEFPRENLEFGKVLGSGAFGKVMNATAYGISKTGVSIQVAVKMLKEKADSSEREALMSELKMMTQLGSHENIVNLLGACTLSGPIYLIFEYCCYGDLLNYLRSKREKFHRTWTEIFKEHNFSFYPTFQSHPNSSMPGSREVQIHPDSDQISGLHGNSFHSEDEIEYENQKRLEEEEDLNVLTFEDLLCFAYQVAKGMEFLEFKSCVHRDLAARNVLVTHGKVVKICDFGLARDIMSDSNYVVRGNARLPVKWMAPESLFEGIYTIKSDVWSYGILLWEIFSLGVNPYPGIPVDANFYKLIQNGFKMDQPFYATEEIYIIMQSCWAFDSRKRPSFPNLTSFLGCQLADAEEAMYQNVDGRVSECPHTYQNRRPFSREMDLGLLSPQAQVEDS

[4] = biological target: Epidermal growth factor receptor (Homo sapiens, UniProt P00533); test: Inhibition of EGFR (unknown origin) using poly (Glu, Tyr) 4:1 substrate incubated for 30 mins by HTRF assay
HT-29 [5] = test: Induction of apoptosis in human HT-29 cells assessed as increase in PARP cleavage at 5 uM pre-treated for 48 hrs by Western blot method relative to beta-actin expression; format: functional
Method in brief: (§2)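 HT-29 cells (about 1 × 10⁷) treated 48 h with vehicle or 1 or 5 µM compound; lysates prepared with lysis buffer plus protease inhibitor cocktail and sonicated. Equal total protein run on 10% SDS-PAGE, transferred to PVDF, probed with primary and HRP secondary antibodies. Cleaved PARP to β-actin ratio expressed relative to control.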

[6] = Cytotoxicity against human MKN45 cells after 72 hrs by MTT assay; format: functional, cell-based; settings: MKN-45, 72 h
Method in brief: (§3)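 Cells suspended in MEM medium, plated and incubated 24 h at 37 °C in 5% CO₂, then exposed to compounds at indicated final concentrations for 72 h. IC₅₀ from averages of three determinations, relative to DMSO vehicle control.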

HT-29 [7] = test: Cytotoxicity against human HT-29 cells after 72 hrs by MTT assay; format: functional, cell-based; settings: HT-29, 72 h; method in brief: as §3
HT-29 [8] = test: Induction of apoptosis in human HT-29 cells assessed as increase in PARP cleavage pre-treated for 48 hrs by Western blot method; format: functional, cell-based; method in brief: as §2
[9] = biological target: Vascular endothelial growth factor receptor 2 (Homo sapiens, UniProt P35968); test: Inhibition of KDR (unknown origin) using poly (Glu, Tyr) 4:1 substrate incubated for 30 mins by HTRF assay
Chain of Vascular endothelial growth factor receptor 2 (P35968 whole entry): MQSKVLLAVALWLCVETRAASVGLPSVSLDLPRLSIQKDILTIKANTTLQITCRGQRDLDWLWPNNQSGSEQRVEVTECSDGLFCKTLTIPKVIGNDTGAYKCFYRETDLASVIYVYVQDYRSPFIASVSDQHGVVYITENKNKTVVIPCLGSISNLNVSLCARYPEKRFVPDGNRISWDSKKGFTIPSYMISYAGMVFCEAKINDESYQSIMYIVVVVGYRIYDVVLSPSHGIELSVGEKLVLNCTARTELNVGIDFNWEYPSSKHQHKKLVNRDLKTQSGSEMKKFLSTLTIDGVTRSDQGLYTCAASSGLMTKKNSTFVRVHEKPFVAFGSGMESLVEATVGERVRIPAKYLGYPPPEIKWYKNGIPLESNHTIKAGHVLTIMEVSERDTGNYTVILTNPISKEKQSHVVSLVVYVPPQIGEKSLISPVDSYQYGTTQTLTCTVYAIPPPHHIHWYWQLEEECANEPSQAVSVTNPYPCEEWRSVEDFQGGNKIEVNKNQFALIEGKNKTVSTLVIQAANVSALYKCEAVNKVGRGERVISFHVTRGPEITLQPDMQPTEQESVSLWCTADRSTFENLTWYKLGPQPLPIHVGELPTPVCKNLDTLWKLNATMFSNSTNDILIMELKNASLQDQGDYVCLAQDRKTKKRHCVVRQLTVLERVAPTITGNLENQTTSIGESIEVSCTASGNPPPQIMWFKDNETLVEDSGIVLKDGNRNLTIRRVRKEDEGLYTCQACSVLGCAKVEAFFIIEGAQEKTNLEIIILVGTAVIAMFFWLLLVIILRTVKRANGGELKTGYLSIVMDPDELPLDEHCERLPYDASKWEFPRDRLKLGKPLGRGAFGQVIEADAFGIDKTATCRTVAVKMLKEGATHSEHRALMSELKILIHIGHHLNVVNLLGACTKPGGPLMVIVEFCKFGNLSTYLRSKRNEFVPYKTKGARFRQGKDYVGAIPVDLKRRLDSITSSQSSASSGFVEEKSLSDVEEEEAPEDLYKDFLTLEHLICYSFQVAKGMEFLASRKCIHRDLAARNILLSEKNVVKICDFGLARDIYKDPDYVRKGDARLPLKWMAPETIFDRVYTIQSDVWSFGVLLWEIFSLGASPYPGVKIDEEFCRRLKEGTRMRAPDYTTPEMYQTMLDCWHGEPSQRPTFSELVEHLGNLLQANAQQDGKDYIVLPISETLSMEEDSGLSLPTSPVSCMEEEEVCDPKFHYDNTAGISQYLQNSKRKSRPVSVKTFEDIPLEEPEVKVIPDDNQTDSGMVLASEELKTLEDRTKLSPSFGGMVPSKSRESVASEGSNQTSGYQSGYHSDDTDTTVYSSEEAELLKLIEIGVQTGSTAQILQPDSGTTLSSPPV

MDA-MB-231 = test: Cytotoxicity against human MDA-MB-231 cells after 72 hrs by MTT assay; format: functional, cell-based; settings: MDA-MB-231, 72 h; method in brief: as §3
[10] = biological target: Serine/threonine-protein kinase mTOR (Homo sapiens, UniProt P42345); test: Inhibition of mTOR (unknown origin) using poly (Glu, Tyr) 4:1 substrate incubated for 30 mins by HTRF assay; method in brief: as §1
[11] = biological target: Serine/threonine-protein kinase B-raf (Homo sapiens, UniProt P15056); test: Inhibition of B-Raf (unknown origin) using poly (Glu, Tyr) 4:1 substrate incubated for 30 mins by HTRF assay
Chain of Serine/threonine-protein kinase B-raf (P15056 whole entry): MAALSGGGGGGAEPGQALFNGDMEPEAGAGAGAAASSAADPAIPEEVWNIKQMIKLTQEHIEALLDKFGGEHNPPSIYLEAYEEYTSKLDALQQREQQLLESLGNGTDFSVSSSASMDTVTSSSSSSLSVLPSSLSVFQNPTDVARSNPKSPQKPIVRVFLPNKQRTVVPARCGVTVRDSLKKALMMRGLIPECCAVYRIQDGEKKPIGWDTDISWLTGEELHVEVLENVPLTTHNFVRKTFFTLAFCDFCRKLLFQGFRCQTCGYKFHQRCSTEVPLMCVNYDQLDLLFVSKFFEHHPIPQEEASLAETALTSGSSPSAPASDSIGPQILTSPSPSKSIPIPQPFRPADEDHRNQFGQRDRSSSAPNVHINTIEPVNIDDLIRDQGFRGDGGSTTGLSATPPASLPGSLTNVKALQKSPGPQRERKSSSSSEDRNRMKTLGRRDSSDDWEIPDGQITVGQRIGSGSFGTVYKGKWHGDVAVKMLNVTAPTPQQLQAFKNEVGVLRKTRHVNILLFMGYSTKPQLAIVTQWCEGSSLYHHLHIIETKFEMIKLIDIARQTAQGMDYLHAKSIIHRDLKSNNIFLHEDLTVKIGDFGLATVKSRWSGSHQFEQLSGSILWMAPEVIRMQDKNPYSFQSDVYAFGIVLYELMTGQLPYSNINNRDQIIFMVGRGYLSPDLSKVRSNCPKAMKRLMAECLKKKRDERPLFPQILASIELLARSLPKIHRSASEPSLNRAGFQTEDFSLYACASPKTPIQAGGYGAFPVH

HT-29 [12] = test: Induction of apoptosis in human HT-29 cells assessed as increase in PARP cleavage at 1 uM pre-treated for 48 hrs by Western blot method relative to beta-actin expression; format: functional; method in brief: as §2
[13] = Cytotoxicity against human H460 cells after 72 hrs by MTT assay; format: functional, cell-based; settings: NCI-H460, 72 h; method in brief: as §3
[14] = biological target: Mast/stem cell growth factor receptor Kit (Homo sapiens, UniProt P10721); test: Inhibition of KIT (unknown origin) using poly (Glu, Tyr) 4:1 substrate incubated for 30 mins by HTRF assay; method in brief: as §1
Chain of Mast/stem cell growth factor receptor Kit (P10721 whole entry, canonical isoform): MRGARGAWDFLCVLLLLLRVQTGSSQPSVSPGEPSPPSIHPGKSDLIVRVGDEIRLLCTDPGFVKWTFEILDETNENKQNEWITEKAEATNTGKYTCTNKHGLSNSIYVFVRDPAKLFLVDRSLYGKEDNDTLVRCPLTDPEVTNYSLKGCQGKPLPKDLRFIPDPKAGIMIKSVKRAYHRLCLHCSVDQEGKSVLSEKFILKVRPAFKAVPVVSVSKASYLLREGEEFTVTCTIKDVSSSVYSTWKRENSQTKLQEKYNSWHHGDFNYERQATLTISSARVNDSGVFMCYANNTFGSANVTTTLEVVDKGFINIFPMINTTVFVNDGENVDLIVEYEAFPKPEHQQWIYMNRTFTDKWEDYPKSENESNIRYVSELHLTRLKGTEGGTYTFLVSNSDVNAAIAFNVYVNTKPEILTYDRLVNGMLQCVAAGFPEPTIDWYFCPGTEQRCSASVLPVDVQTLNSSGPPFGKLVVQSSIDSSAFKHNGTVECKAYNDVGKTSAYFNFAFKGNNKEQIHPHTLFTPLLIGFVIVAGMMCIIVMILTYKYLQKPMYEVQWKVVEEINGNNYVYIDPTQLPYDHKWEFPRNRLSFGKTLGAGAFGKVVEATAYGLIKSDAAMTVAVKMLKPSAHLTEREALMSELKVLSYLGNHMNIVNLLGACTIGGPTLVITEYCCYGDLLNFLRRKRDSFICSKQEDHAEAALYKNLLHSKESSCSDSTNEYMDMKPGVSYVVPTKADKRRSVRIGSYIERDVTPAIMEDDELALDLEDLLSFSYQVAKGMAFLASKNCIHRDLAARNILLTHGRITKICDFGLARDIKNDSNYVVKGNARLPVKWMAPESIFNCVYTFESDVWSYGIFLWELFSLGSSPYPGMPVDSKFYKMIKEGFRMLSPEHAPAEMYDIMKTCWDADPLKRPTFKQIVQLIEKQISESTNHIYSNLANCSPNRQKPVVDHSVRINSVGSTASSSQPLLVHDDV

[15] = biological target: Phosphatidylinositol 4,5-bisphosphate 3-kinase catalytic subunit alpha isoform (Homo sapiens, UniProt P42336); test: Inhibition of PI3Kalpha (unknown origin) using poly (Glu, Tyr) 4:1 substrate incubated for 30 mins by HTRF assay
[16] = biological target: Platelet-derived growth factor receptor beta (Homo sapiens, UniProt P09619); test: Inhibition of PDGFRbeta (unknown origin) using poly (Glu, Tyr) 4:1 substrate incubated for 30 mins by HTRF assay; method in brief: as §1
Chain of Platelet-derived growth factor receptor beta (P09619 whole entry): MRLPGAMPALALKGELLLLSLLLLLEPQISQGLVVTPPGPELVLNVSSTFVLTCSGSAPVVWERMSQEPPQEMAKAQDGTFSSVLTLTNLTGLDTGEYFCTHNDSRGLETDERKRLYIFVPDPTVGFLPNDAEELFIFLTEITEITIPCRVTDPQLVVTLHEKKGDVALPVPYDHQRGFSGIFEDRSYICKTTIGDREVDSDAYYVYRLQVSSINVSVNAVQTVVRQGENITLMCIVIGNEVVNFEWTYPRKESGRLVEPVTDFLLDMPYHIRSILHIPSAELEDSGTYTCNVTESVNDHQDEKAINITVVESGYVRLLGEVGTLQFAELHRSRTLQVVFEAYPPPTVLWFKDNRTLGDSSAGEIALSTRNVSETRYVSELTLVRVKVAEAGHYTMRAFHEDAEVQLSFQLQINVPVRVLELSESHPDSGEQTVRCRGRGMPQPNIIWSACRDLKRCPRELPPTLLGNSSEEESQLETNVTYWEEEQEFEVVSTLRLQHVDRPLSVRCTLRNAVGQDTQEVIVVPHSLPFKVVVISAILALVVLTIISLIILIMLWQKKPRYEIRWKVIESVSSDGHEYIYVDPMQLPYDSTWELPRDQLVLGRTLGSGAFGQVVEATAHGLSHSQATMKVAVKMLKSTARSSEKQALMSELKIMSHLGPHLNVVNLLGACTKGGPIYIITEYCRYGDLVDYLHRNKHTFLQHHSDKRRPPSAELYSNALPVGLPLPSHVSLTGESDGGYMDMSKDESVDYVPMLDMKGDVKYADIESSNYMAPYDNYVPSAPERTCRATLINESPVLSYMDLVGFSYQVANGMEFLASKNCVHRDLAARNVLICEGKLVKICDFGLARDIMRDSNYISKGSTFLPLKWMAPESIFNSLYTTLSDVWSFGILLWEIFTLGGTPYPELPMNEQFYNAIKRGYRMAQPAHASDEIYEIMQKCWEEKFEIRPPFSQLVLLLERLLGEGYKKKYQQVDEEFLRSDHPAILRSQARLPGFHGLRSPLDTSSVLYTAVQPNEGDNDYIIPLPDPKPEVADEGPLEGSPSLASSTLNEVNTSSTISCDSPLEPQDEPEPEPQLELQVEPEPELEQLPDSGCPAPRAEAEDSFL

Chain of RAF proto-oncogene serine/threonine-protein kinase (P04049 whole entry): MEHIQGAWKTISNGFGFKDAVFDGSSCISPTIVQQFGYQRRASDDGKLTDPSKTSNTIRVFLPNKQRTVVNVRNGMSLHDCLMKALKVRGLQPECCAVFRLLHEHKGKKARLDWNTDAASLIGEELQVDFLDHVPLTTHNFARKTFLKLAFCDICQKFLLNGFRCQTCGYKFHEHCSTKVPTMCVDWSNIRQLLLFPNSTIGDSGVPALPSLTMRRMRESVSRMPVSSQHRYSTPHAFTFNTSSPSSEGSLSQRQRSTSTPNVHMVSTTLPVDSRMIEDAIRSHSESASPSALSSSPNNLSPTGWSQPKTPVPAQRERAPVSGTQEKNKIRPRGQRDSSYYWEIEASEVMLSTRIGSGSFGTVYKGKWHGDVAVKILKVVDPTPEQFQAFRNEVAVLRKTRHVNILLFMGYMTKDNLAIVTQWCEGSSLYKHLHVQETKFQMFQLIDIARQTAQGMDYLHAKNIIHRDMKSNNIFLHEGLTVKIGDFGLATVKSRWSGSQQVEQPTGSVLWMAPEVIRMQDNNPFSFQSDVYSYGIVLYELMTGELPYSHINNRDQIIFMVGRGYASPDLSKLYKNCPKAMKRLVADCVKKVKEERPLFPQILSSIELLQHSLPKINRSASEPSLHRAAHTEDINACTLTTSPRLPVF

CCN(CC)CCCNc1nc(-c2ccc(NC(=O)Nc3ccc(Cl)cc3)cc2)nc2ccsc12
IC50 [1]: > 10 µM | IC50 [2]: > 10 µM | IC50 [3]: 1000 nM | IC50 [4]: > 10 µM | fold change (FC) (HT-29 [5]): 3.5 | IC50 [6]: 180 nM | IC50 (HT-29 [7]): 58 nM | Activity (HT-29 [8]): Dose-dependent effect | IC50 [9]: > 10 µM | IC50 (MDA-MB-231): 230 nM | IC50 [10]: > 10 µM | IC50 [11]: > 10 µM | fold change (FC) (HT-29 [12]): 2.5 | IC50 [13]: 81 nM | IC50 [14]: 6.1 µM | IC50 [15]: 130 nM | IC50 [16]: 5.8 µM

CN(C)CCCNc1nc(-c2ccc(NC(=O)Nc3ccccc3F)cc2)nc2ccsc12
IC50 [6]: 730 nM | IC50 (HT-29 [7]): 470 nM | IC50 (MDA-MB-231): 660 nM | IC50 [13]: 530 nM

CCN(CC)CCCNc1nc(-c2ccc(NC(=O)Nc3ccc(F)cc3)cc2)nc2c(Cl)c(Cl)sc12
IC50 [6]: 1700 nM | IC50 (HT-29 [7]): 350 nM | IC50 (MDA-MB-231): 1630 nM | IC50 [13]: 450 nM

CCN(CC)CCCNc1nc(-c2ccc(NC(=O)Nc3ccc(Cl)cc3Cl)cc2)nc2c(Cl)c(Cl)sc12
IC50 [6]: 5720 nM | IC50 (HT-29 [7]): 1230 nM | IC50 (MDA-MB-231): 3940 nM | IC50 [13]: 1170 nM

CCN(CC)CCNc1nc(-c2ccc(NC(=O)Nc3ccc(Cl)cc3Cl)cc2)nc2c(Cl)c(Cl)sc12
IC50 [6]: 1770 nM | IC50 (HT-29 [7]): 1140 nM | IC50 (MDA-MB-231): 1920 nM | IC50 [13]: 1300 nM

Cc1ccc(NC(=O)Nc2ccc(-c3nc(NCCN(C)C)c4sccc4n3)cc2)cc1
IC50 [6]: 2380 nM | IC50 (HT-29 [7]): 2150 nM | IC50 (MDA-MB-231): 2180 nM | IC50 [13]: 1880 nM

CCN(CC)CCCNc1nc(-c2ccc(NC(=O)Nc3ccccc3Cl)cc2)nc2c(Cl)c(Cl)sc12
IC50 [6]: 1450 nM | IC50 (HT-29 [7]): 410 nM | IC50 (MDA-MB-231): 970 nM | IC50 [13]: 330 nM

CN(C)CCNc1nc(-c2ccc(NC(=O)Nc3ccc(Cl)cc3)cc2)nc2c(Cl)c(Cl)sc12
IC50 [6]: 910 nM | IC50 (HT-29 [7]): 460 nM | IC50 (MDA-MB-231): 870 nM | IC50 [13]: 300 nM

CCN(CC)CCNc1nc(-c2ccc(NC(=O)Nc3ccccc3F)cc2)nc2ccsc12
IC50 [6]: 1040 nM | IC50 (HT-29 [7]): 610 nM | IC50 (MDA-MB-231): 580 nM | IC50 [13]: 430 nM

CCN(CC)CCNc1nc(-c2ccc(NC(=O)Nc3ccc(C)cc3)cc2)nc2c(Cl)c(Cl)sc12
IC50 [6]: 1450 nM | IC50 (HT-29 [7]): 950 nM | IC50 (MDA-MB-231): 2010 nM | IC50 [13]: 840 nM

CCN(CC)CCCNc1nc(-c2ccc(NC(=O)Nc3ccc(C)cc3)cc2)nc2ccsc12
IC50 [6]: 1760 nM | IC50 (HT-29 [7]): 1620 nM | IC50 (MDA-MB-231): 1980 nM | IC50 [13]: 1240 nM

CN(C)CCNc1nc(-c2ccc(NC(=O)Nc3ccc(Cl)cc3)cc2)nc2ccsc12
IC50 [6]: 250 nM | IC50 (HT-29 [7]): 95 nM | IC50 (MDA-MB-231): 310 nM | IC50 [13]: 130 nM

CCN(CC)CCCNc1nc(-c2ccc(NC(=O)Nc3ccccc3)cc2)nc2c(Cl)c(Cl)sc12
IC50 [6]: 1640 nM | IC50 (HT-29 [7]): 820 nM | IC50 (MDA-MB-231): 1780 nM | IC50 [13]: 850 nM

CN(C)CCNc1nc(-c2ccc(NC(=O)Nc3ccccc3F)cc2)nc2ccsc12
IC50 [6]: 530 nM | IC50 (HT-29 [7]): 510 nM | IC50 (MDA-MB-231): 600 nM | IC50 [13]: 410 nM

CN(C)CCNc1nc(-c2ccc(NC(=O)Nc3ccccc3Cl)cc2)nc2ccsc12
IC50 [6]: 850 nM | IC50 (HT-29 [7]): 310 nM | IC50 (MDA-MB-231): 550 nM | IC50 [13]: 230 nM

CCN(CC)CCCNc1nc(-c2ccc(NC(=O)Nc3ccccc3)cc2)nc2ccsc12
IC50 [6]: 980 nM | IC50 (HT-29 [7]): 730 nM | IC50 (MDA-MB-231): 1230 nM | IC50 [13]: 680 nM

CCN(CC)CCCNc1nc(-c2ccc(NC(=O)Nc3ccc(Cl)cc3)cc2)nc2c(Cl)c(Cl)sc12
IC50 [6]: 720 nM | IC50 (HT-29 [7]): 250 nM | IC50 (MDA-MB-231): 660 nM | IC50 [13]: 270 nM

CN(C)CCCNc1nc(-c2ccc(NC(=O)Nc3ccccc3Cl)cc2)nc2ccsc12
IC50 [6]: 690 nM | IC50 (HT-29 [7]): 390 nM | IC50 (MDA-MB-231): 590 nM | IC50 [13]: 430 nM

CCN(CC)CCNc1nc(-c2ccc(NC(=O)Nc3ccccc3Cl)cc2)nc2ccsc12
IC50 [6]: 750 nM | IC50 (HT-29 [7]): 620 nM | IC50 (MDA-MB-231): 680 nM | IC50 [13]: 320 nM

CCN(CC)CCCNc1nc(-c2ccc(NC(=O)Nc3ccc(C)cc3)cc2)nc2c(Cl)c(Cl)sc12
IC50 [6]: 3320 nM | IC50 (HT-29 [7]): 890 nM | IC50 (MDA-MB-231): 3040 nM | IC50 [13]: 1240 nM

CN(C)CCCNc1nc(-c2ccc(NC(=O)Nc3ccccc3Cl)cc2)nc2c(Cl)c(Cl)sc12
IC50 [6]: 1330 nM | IC50 (HT-29 [7]): 820 nM | IC50 (MDA-MB-231): 1560 nM | IC50 [13]: 490 nM

CCN(CC)CCNc1nc(-c2ccc(NC(=O)Nc3ccc(Cl)cc3)cc2)nc2c(Cl)c(Cl)sc12
IC50 [6]: 890 nM | IC50 (HT-29 [7]): 430 nM | IC50 (MDA-MB-231): 750 nM | IC50 [13]: 320 nM

CN(C)CCNc1nc(-c2ccc(NC(=O)Nc3ccccc3Cl)cc2)nc2c(Cl)c(Cl)sc12
IC50 [6]: 1170 nM | IC50 (HT-29 [7]): 570 nM | IC50 (MDA-MB-231): 1350 nM | IC50 [13]: 440 nM

CCN(CC)CCCNc1nc(-c2ccc(NC(=O)Nc3ccccc3Cl)cc2)nc2ccsc12
IC50 [6]: 390 nM | IC50 (HT-29 [7]): 340 nM | IC50 (MDA-MB-231): 500 nM | IC50 [13]: 200 nM
